Compound activity (PubChem)
This is a sample that favours compounds with a hit; in the whole collection about 1.4% have one here.
CAL PDZ FP-1: inhibitors of human CAL PDZ peptide binding. Q9HD26. purified CAL PDZ, TMR-peptide fluorescence polarization, 1 h. inhibition, % at 24.9 µM. 0.92% of 300,000 active. AID 602252;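 active means mean inhibition of at least 30% with at least half of replicates also reaching 30%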;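 further: 0% = DMSO neutral control and 100% = excess unlabeled competitor peptide PRC23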
Tn7 DDE FP: inhibitors of Tn7 peptide binding to human fibrin DD(E) | FP displacement of FITC-Tn7 peptide from fibrin DD(E); 0% = median of compound wells per plate | inhibition, % at 8.3 µM | 0.13% of 370,000 active | AID 720508;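 active means inhibition above the mean of compounds falling within the control limits plus 3 SD of them, cut at about 14% in these data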;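 further: 0% = plate median of compound wells and 100% = 10 µM Aha-Tn7 peptide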
Target sequence (P02675 whole entry, looked up): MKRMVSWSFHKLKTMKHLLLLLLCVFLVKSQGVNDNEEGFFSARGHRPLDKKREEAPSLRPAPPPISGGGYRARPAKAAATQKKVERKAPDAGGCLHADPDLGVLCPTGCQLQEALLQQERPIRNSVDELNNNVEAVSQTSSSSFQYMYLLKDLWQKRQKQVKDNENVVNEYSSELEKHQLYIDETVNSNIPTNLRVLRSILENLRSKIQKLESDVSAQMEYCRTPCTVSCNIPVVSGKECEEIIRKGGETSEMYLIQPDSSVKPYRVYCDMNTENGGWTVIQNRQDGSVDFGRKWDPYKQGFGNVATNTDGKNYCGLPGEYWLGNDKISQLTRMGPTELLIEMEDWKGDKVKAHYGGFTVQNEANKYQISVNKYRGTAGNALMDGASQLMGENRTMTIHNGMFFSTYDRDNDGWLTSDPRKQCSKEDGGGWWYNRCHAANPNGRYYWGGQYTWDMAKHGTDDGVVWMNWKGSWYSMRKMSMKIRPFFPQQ
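Assay system: human fibrin DD(E) protein / Input: 2 µM fibrin DD(E) / Benchmarks: high control of 10 µM Aha-Tn7 peptide / Measured by: fluorescence polarization of the labelled Tn7 tracer / Medium: Tris buffer with calcium and detergent, pH 7.8 / Timing: 10 min compound pre-incubation, 3 h probe incubation at room temperature / Repeats: one replicate per compound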
Tn6 DDE FP: inhibitors of Tn6 peptide binding to human fibrin DD(E); P02675; Fibrin DD(E) TRITC-Tn6 fluorescence polarization displacement; inhibition, % at 8.3 µM; 0.21% of 370,000 active; AID 720509;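 active means inhibition above a per-campaign cutoff: mean of compounds within control limits plus 3 SD, cut at about 15% in these data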;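 further: 0% = median of all compound wells on the plate and 100% = blocking peptide control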
Arr AP2 block: inhibitors of human beta-arrestin and AP2 interaction. inhibition, % at 10 µM. FITC-arrestin peptide / GST-AP2 beads, flow cytometry; AP2 beta2 appendage carries R879A mutation. AID 504490. 0.31% of 340,000 active;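 active means inhibition above a set limit, near 3 SD of compounds lacking own fluorescence, cut at about 54% in these data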;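 further: plate controls were DMSO wells for no effect and 5 µM unlabelled arrestin peptide for full effect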
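Material – GST-tagged AP2 beta2-adaptin appendage (R879A) on 4 µm glutathione beads · Probe or stimulus – fluorescein-tagged arrestin peptide at 50 nM final · Timing – 12 min plus 1 h, RT · Detection – bead flow cytometry, FITC channel · Read-out basis – inhibition as reduced fluorescein signal on beads, percent · Medium – PBS plus Tween 20 (0.05%) and BSA (0.1%)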
CAL PDZ FP-2: inhibitors of human CAL PDZ peptide binding | purified CAL PDZ, TMR-peptide fluorescence polarization, 1 h | AID 504414 | Q9HD26 | 0.02% of 330,000 active | inhibition, % at 20 µM;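 active means highest replicate inhibition of at least 40%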;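 further: plate controls were DMSO neutral control wells for no effect and unlabeled competitor peptide control wells for full effect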
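Material – purified CerCALP PDZ construct · Detection – FP readout, S and P plane fluorescence · Measure – percent inhibition from loss of millipolarization · Controls – unlabelled peptide for full inhibition, DMSO wells as neutral · Probe or stimulus – TMR-labelled reporter peptide T*-PRC34 bound in PDZ groove · Times – 1 h at RT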
Numbers without * were called inactive; . = not tested or not shown; + = active, no number.

SMILES | CAL PDZ FP-1 | Tn7 DDE FP | Tn6 DDE FP | Arr AP2 block | CAL PDZ FP-2
COCCCN1C(=O)[C@H](CC(=O)N2CCSCC2)[C@]2(C(=O)OC)CCCCC=C12 | . | 0 | 2 | . | .
CCOC(=O)[C@]12CCCC3=C1N(CCC3)C(=O)[C@@H](CC(=O)NCCc1ccccc1OC)C2 | . | 4 | -1 | . | .
COc1ccc(N(CC(=O)NCCc2ccc(OC)c(OC)c2)S(=O)(=O)c2c(C)noc2C)cc1 | 73* | 5 | 5 | -6 | 0
O=C(Cn1ncc2c([nH]c3ccccc32)c1=O)N1CCOCC1 | 39* | 3 | 1 | -12 | -1
CC(C)(C)c1ccc(-c2nnc(SCC(=O)Nc3ccc(S(=O)(=O)Nc4nccs4)cc3)n2Cc2ccco2)cc1 | . | -2 | 1 | . | .
O=C(Cn1cc([N+](=O)[O-])cn1)NCc1ccccc1 | 43* | 11 | -2 | -2 | 0
COc1ccc(N(CC(=O)NCCSc2ccc(C)cc2)S(=O)(=O)c2ccccc2)c(OC)c1 | 40* | -5 | -2 | -9 | -1
O=C1CC2c3cc(-c4cc5ccccc5o4)ccc3CCN2C(=O)CN1Cc1ccccc1 (stereo not given) | . | 5 | 1 | . | .
CC1C/C(=C\c2ccccc2[N+](=O)[O-])c2nc3ccccc3c(C(=O)O)c2C1 (stereo not given) | 49* | 5 | -7 | 21 | -1
Cn1cnnc1SCC(=O)Nc1ccc(OCc2ccccc2)cc1 | 41* | -3 | 0 | 19 | -1
C=C(C)CCOC(=O)C(CC(=O)O)NCc1ccco1 (stereo not given) | 49* | -9 | 8 | 6 | 4
N#CCc1ccc(OC(=O)Nc2ccccc2)cc1 | 114* | 3 | 5 | -19 | .
COC(=O)[C@@H]1N=C(c2ccc(OC)cc2)O[C@]12C(=O)N(Cc1cn(Cc3ccccc3)nn1)c1cccc(Cl)c12 | . | 5 | -1 | . | .
COc1ccccc1/C=C/C=N/NC(=O)c1cc(-c2ccc(C)o2)[nH]n1 | 62* | 1 | -15 | 3 | -4
O=C(N/N=C/c1cc([N+](=O)[O-])ccc1O)C1CC1 | 79* | 6 | 5 | -5 | 18
CCCCCCSc1cccc(-c2nc3cc(C)ccn3c2NCc2ccccc2)c1 | 0 | 9 | 2 | 5 | -1
CCN(C(=O)c1ccc(NC(=O)c2ccco2)cc1)c1ccccc1 | 57* | -1 | 4 | -16 | -1
COC(=O)Cc1ccc(NC(=S)N2CCN(C)CC2)cc1 | 1 | -15 | -2 | -4 | -2
O=C(Nc1cc(Cl)ccn1)C1CCN(S(=O)(=O)c2cccs2)CC1 | 33* | 1 | -2 | 20 | 0
COc1ccc(NC(=O)C[C@H]2C(=O)N(c3ccc(OC)cc3)C[C@@H]2c2ccc(Br)cc2)cc1 | . | 6 | 0 | . | .
CC(=O)CC[C@H]1CC[C@]2(CCCN(C(=O)c3ccno3)C2)O1 | . | -8 | 5 | . | .
COc1ccc(NS(=O)(=O)c2ccc(O)c(C(=O)OCC(=O)N3CCCCC3)c2)cc1 | 39* | 3 | 9 | -12 | -1
COC(=O)[C@H]1C[C@@]2(CC=C(C)C)c3ccccc3N(C(=O)OC(C)(C)C)[C@H]2N1C(=O)OC(C)(C)C | . | 8 | 7 | . | .
O=C(N/N=C/c1ccccc1OC(=O)c1ccc2c(c1)OCO2)c1ccccc1 | -4 | 3 | 2 | 8 | -1
COc1ccccc1C(=O)N1CCN(C(=O)[C@@H](Cc2ccccc2)NC(=O)[C@H]2O[C@@H](n3cnc(C(N)=O)n3)[C@H](O)[C@@H]2O)CC1 | . | -6 | -4 | . | .
SMILES | CAL PDZ FP-1 | Tn7 DDE FP | Tn6 DDE FP | Arr AP2 block | CAL PDZ FP-2
N#Cc1ccc(CC(=O)c2ccccc2)[nH]c1=O | -5 | -2 | 17* | 7 | 24
Cc1ccc(C(=O)N/C(=C\c2ccco2)C(=O)NCCCN2CCOCC2)cc1C | -3 | 6 | 5 | 21 | -3
Cc1ccc(CSc2ccc(S(=O)(=O)N3CCCC3)cn2)cc1 | 71* | 1 | -6 | -6 | -1
Cc1ccc(-n2c(SCC(=O)Nc3ccc(S(=O)(=O)Nc4cc(C)nc(C)n4)cc3)nnc2-c2cccs2)cc1 | . | -1 | -10 | . | .
CCOC(=O)[C@@]12CN(C(=O)OC(C)(C)C)CC=C1N(Cc1ccc(OC)cc1)C(=O)[C@H]2CC(=O)N1CCCC1 | . | 4 | 6 | . | .
CN1CCN(c2nc3c(c(=O)[nH]c(=O)n3C)n2Cc2cccc(Br)c2)CC1 | -2 | 1 | -1 | -10 | -1
